This is an account of results in the array DNA melting data of Ke et al. (doi:10.1101/2024.01.08.574731).

A short description of data set [1]: folding enthalpy; higher = less favourable; fluorescence melt of hairpins on a sequencing array, two-state fit. To be noted: sodium 0.088 M. In short, it runs like this:
(§1)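 Bootstrapped two-state fits yielded melting temperature and folding enthalpy for library hairpins. Cy3 fluorescence, with annealed Cy3 and quencher oligos, was imaged on a sequenced MiSeq flow cell in 50 mM Na-HEPES pH 8.0, 25 mM NaCl in 2.5 °C steps up to 60 °C, and normalised to pre-quench Cy3 and to control constructs. Four replicates were combined by inverse variance, and fitted temperatures were raised by 9.35 °C to match UV melts.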

The nature of data set [2]: melting temperature; fluorescence melt of hairpins on a sequencing array, two-state fit, raised by 9.35 °C to match UV melts. Particulars: sodium 0.088 M. In short, it runs like this: as §1

For the sequence AAAGTGAAAACTTT (((((....))))), in data set [1], the folding enthalpy was -11.1 kcal/mol. In addition, the Tm in data set [2] amounted to 33 °C.
The matching figures for AAATCGAAAGATTT (((((....))))): -13.6 kcal/mol and 46.6 °C.
AACCTGAAAAGGTT (((((....))))): the folding enthalpy in data set [1] was -20 kcal/mol. Also, the Tm in data set [2] came to 45.5 °C.
With AACGTGAAAACGTT (((((....))))), in data set [1], the folding enthalpy was -19.2 kcal/mol. Besides, the Tm in data set [2] stood at 48 °C.
Take AACTTGAAAAAGTT (((((....))))): the folding enthalpy in data set [1] is -14.2 kcal/mol. The Tm in data set [2] was 30.4 °C.
For AAGACGAAAGTCTT (((((....))))), in that order: -20.1 kcal/mol and 52.7 °C.
For AAGCGGAAACGCTT (((((....))))), in that order: -17.5 kcal/mol and 57.3 °C.
On to AAGGGGAAACCCTT (((((....))))), for which the folding enthalpy in data set [1] was -13.8 kcal/mol. Also, the Tm in data set [2] came to 46 °C.
Consider AAGGTGAAAACCTT (((((....))))), for which the folding enthalpy in data set [1] is -17.5 kcal/mol. Moreover, in data set [2], the Tm came to 43.2 °C.
The matching figures for AAGTCGAAAGACTT (((((....))))): -18.3 kcal/mol and 52.6 °C.
The matching figures for AATACGAAAGTATT (((((....))))): -15.3 kcal/mol and 44.8 °C.
For AATGTGAAAACATT (((((....))))), in that order: -15 kcal/mol and 37.8 °C.
With ACAACGAAAGTTGT (((((....))))), the folding enthalpy in data set [1] was -21.6 kcal/mol. For the same sequence, the Tm in data set [2] was found to be 53.6 °C.
The matching figures for ACAAGGAAACTTGT (((((....))))): -12.6 kcal/mol and 40.3 °C.
ACACGGAAACGTGT (((((....))))): the folding enthalpy in data set [1] is -24 kcal/mol. Further, in data set [2], the Tm was 55.1 °C.
As for ACATAGAAATATGT (((((....))))), in data set [1], the folding enthalpy is -7.88 kcal/mol. In addition, the Tm in data set [2] was found to be 24.6 °C.
For the sequence ACCCAGAAATGGGT (((((....))))), the folding enthalpy in data set [1] is -18.3 kcal/mol. Besides, the Tm in data set [2] is 47.9 °C.
In the case of ACGATGAAAATCGT (((((....))))), the folding enthalpy in data set [1] is -19 kcal/mol. For the same sequence, the Tm in data set [2] is 51 °C.
For ACTTCGAAAGAAGT (((((....))))), in that order: -20.8 kcal/mol and 50.8 °C.
Regarding AGATCGAAAGATCT (((((....))))), in data set [1], the folding enthalpy is -23.2 kcal/mol. Moreover, the Tm in data set [2] was found to be 50.9 °C.
For AGCTTGAAAAAGCT (((((....))))), the folding enthalpy in data set [1] was -17.4 kcal/mol. Further, the Tm in data set [2] was 47.9 °C.
For AGGTAGAAATACCT (((((....))))), in that order: -14.5 kcal/mol and 33.5 °C.
For AGTACGAAAGTACT (((((....))))), in that order: -21.4 kcal/mol and 54.1 °C.
For the sequence AGTCGGAAACGACT (((((....))))), the folding enthalpy in data set [1] is -20.1 kcal/mol. In data set [2], the Tm was 54.3 °C.
The matching figures for AGTTCGAAAGAACT (((((....))))): -20.8 kcal/mol and 55.4 °C.
The matching figures for ATACAGAAATGTAT (((((....))))): -10.4 kcal/mol and 25.3 °C.
The matching figures for “ATCAGTGAAAAATCACTGAA ....................”: -20.6 kcal/mol and 31.9 °C.
With “ATCAGTGAGAAATCACTGAA ....................”, the folding enthalpy in data set [1] is -14.1 kcal/mol. Besides, the Tm in data set [2] is 46.2 °C.
The matching figures for ATCCAGAAATGGAT (((((....))))): -14.3 kcal/mol and 41.2 °C.
The matching figures for ATCCGGAAACGGAT (((((....))))): -20.7 kcal/mol and 52.8 °C.
In the case of ATTCCGAAAGGAAT (((((....))))), the folding enthalpy in data set [1] was -20.8 kcal/mol. The Tm in data set [2] amounted to 52.4 °C.
The matching figures for CAAACAGAAATGGTTG (((.((....)).))): -13 kcal/mol and 29.4 °C.
On to CATCAGAAATGATG (((((....))))), for which the folding enthalpy in data set [1] was -18.6 kcal/mol. Besides, in data set [2], the Tm was determined as 41.7 °C.
For CATCTGAAAAGATG (((((....))))), in that order: -25.1 kcal/mol and 44.5 °C.
In the case of CATTTGAAAAAATG (((((....))))), the folding enthalpy in data set [1] is -11.1 kcal/mol. In addition, the Tm in data set [2] came out at 32.1 °C.
For CCCCAGAAATGGGG (((((....))))), in that order: -16 kcal/mol and 52.2 °C.
For the sequence CCGAAGAAATTCGG (((((....))))), the folding enthalpy in data set [1] is -19.2 kcal/mol. In data set [2], the Tm worked out at 46.9 °C.
Take CCGGAGAAATCCGG (((((....))))): the folding enthalpy in data set [1] was -21.4 kcal/mol. Further, the Tm in data set [2] was 56.5 °C.
Consider CCGTGGAAACACGG (((((....))))), for which the folding enthalpy in data set [1] was -29.2 kcal/mol. Besides, in data set [2], the Tm came to 59.1 °C.
For CGAAAGAAATTTCG (((((....))))), in that order: -13.6 kcal/mol and 38.5 °C.
Regarding CGAACACGGAAACGTTCG (((..(((....)))))), the folding enthalpy in data set [1] is -32.4 kcal/mol. In data set [2], the Tm came out at 42.7 °C.
In the case of CGAACCGGAAACGGCTCG (((.(((....))).))), in data set [1], the folding enthalpy is -35.5 kcal/mol. For the same sequence, in data set [2], the Tm came to 49.9 °C.
As to CGAACCGGAAACGGGTCG (((.(((....))).))), in data set [1], the folding enthalpy is -33.9 kcal/mol. Moreover, the Tm in data set [2] stood at 58.3 °C.
For the sequence CGAACGGAAACGTGCTCG ((((((....)))..))), the folding enthalpy in data set [1] is -15.1 kcal/mol. For the same sequence, in data set [2], the Tm came to 28.5 °C.
For CGAACGGAAACGTGTCG ((((((....))).))), in that order: -23.1 kcal/mol and 38.5 °C.
Regarding CGAAGGAAACTTCG (((((....))))), the folding enthalpy in data set [1] was -21.5 kcal/mol. Besides, the Tm in data set [2] came out at 48.6 °C.
Turning to CGAAGGCGGAAACGCTCG (((..(((....)))))), the folding enthalpy in data set [1] was -20.8 kcal/mol. Moreover, the Tm in data set [2] came out at 37.5 °C.
For CGAATCGGAAACGAATCG (((.(((....))).))), in that order: -37.4 kcal/mol and 44.7 °C.
The matching figures for CGAATCGGAAACGATCG (((.(((....)))))): -32.4 kcal/mol and 45.6 °C.
In the case of CGACACGGAAACGTATCG (((.(((....))).))), the folding enthalpy in data set [1] is -28.1 kcal/mol. The Tm in data set [2] was 42.3 °C.
Take CGACACGGAAACGTTTCG (((.(((....))).))): the folding enthalpy in data set [1] was -33.7 kcal/mol. For the same sequence, the Tm in data set [2] came to 44.8 °C.
Consider CGACCCGGAAACGGATCG (((.(((....))).))), for which the folding enthalpy in data set [1] is -33.4 kcal/mol. Further, in data set [2], the Tm was 48.8 °C.
Consider CGACCCGGAAACGGCTCG (((.(((....))).))), for which, in data set [1], the folding enthalpy was -23.7 kcal/mol. For the same sequence, the Tm in data set [2] stood at 40.1 °C.
With CGACCGGAAACGGAATCG ((((((....)))..))), the folding enthalpy in data set [1] is -14.3 kcal/mol. For the same sequence, the Tm in data set [2] worked out at 35.7 °C.
Turning to CGACCGGAAACGGACTCG ((((((....)))..))), the folding enthalpy in data set [1] is -12.9 kcal/mol. For the same sequence, the Tm in data set [2] turned out to be 30.7 °C.
Take CGACCGGAAACGGGATCG ((((((....)))..))): the folding enthalpy in data set [1] is -15.7 kcal/mol. Also, in data set [2], the Tm was found to be 38.8 °C.
For CGACCGGAAACGGGTTCG ((((((....)))..))), in that order: -21.4 kcal/mol and 38.9 °C.
The matching figures for CGACCGGAAACGGTATCG ((((((....)))..))): -13.6 kcal/mol and 33.6 °C.
The matching figures for CGACTCCGGAAACGGTCG (((..(((....)))))): -24.1 kcal/mol and 38.4 °C.
Consider CGAGAACGGAAACGTTCG (((..(((....)))))), for which the folding enthalpy in data set [1] is -25.3 kcal/mol. The Tm in data set [2] came out at 52.9 °C.
For the sequence CGAGCACGGAAACGTTCG (((..(((....)))))), the folding enthalpy in data set [1] was -13.5 kcal/mol. Besides, in data set [2], the Tm was determined as 36.7 °C.
With CGAGCGGAAACGCTTCG ((((((....))).))), the folding enthalpy in data set [1] is -15 kcal/mol. The Tm in data set [2] came to 50.6 °C.
For CGAGGCGGAAACGCTTCG (((.(((....))).))), in that order: -35.3 kcal/mol and 55.3 °C.
For CGATACCGGAAACGGTCG (((..(((....)))))), in that order: -12.3 kcal/mol and 35.1 °C.
For CGATACGGAAACGTTCG (((.(((....)))))), in that order: -28.6 kcal/mol and 42.3 °C.
In the case of CGATCCGGAAACGGTCG (((.(((....)))))), in data set [1], the folding enthalpy is -29.1 kcal/mol. For the same sequence, the Tm in data set [2] was found to be 50.5 °C.
CGATCGGAAACGACGTCG ((((((....)))..))): the folding enthalpy in data set [1] was -18.6 kcal/mol. The Tm in data set [2] turned out to be 40.8 °C.
For CGATCGGAAACGAGGTCG ((((((....)))..))), in that order: -13.5 kcal/mol and 31 °C.
The matching figures for CGATCGGAAACGAGTCG ((((((....))).))): -24.7 kcal/mol and 39.9 °C.
As for CGATCGGAAACGAGTTCG ((((((....)))..))), the folding enthalpy in data set [1] was -20.5 kcal/mol. Also, the Tm in data set [2] came out at 34.3 °C.
For CGATGCGGAAACGCCTCG (((.(((....))).))), in that order: -40.4 kcal/mol and 48.1 °C.
For CGATGCGGAAACGCTTCG (((.(((....))).))), in that order: -41.7 kcal/mol and 53 °C.
Take CGATGGCGGAAACGCTCG (((..(((....)))))): the folding enthalpy in data set [1] was -15.8 kcal/mol. In data set [2], the Tm came to 38.5 °C.
On to CGATTCGGAAACGATCG (((.(((....)))))), for which the folding enthalpy in data set [1] is -32.8 kcal/mol. In addition, the Tm in data set [2] was 44 °C.
For CGCAACGGAAACGTGGCG (((.(((....))).))), in that order: -46.5 kcal/mol and 57.7 °C.
The matching figures for CGCAAGAAATTGCG (((((....))))): -29.6 kcal/mol and 53.3 °C.
